Experimental findings from ChEMBL document CHEMBL3739298, “(9βH)-Pimaranes and Derivatives from the Tuber of Icacina trichantha” (J Nat Prod, 2015) are described below.

What all share (type): functional, cell-based
The test system of assay [1] is MDA-MB-231. As to the kind of experiment: Cytotoxicity against human MDA-MB-231 cells after 72 hrs by cell proliferation assay. The gist of the method:
(§1)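 Cells from ATCC grown at 37 °C, 5% CO2 in RPMI 1640 with 10% FBS, penicillin 100 units/mL, streptomycin 100 μg/mL. Log-phase cells trypsinized, washed twice, seeded at 5000/well, left overnight. DMSO-dissolved samples tested at 20, 4, 0.8, 0.16, 0.032 μM (final DMSO 0.5%) for 72 h at 37 °C. Viable cells read by MTS-type absorbance assay; IC50 relative to DMSO control.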

Assay [2] is described as follows: Cytotoxicity against human OVCAR3 cells after 72 hrs by cell proliferation assay. The following applies: ovcar-3. The gist of the method:
as §1

Assay [3] has as its system MDA-MB-435. In words: Cytotoxicity against human MDA-MB-435 cells after 72 hrs by cell proliferation assay. Conditions: for IC50: mda-mb-435; call rule not given here. Put shortly:
as §1

pIC50: −log10 of the molar value.

In the case of `C[C@]12C(=O)OC[C@@]3(CC[C@@H]1O)[C@@H]1CC(=O)c4ccoc4[C@@H]1C[C@@H](O)[C@H]32`, the IC50 result in assay [1], in assay [2] and in assay [3] was “Not Active” in each case.

With `C[C@@]12C(=O)CC[C@]3(C)[C@@H]4CC[C@@]5(C)[C@@H](O)CO[C@H]5C4=C[C@@H](OC1=O)[C@@H]23`, the IC50 result in assay [1], in assay [2] and in assay [3] was “Not Active” throughout.

For `COc1cc2c(c3occc13)[C@@H](O)[C@H]1OC(=O)[C@]3(C)[C@H]1[C@]21CCC3(O)OC1`, the IC50 result in assay [1], in assay [2] and in assay [3] was “Not Active” each time.

Usually pIC50 stands for the IC50 on a negative log10 scale, so that one unit is a factor of ten. In the case of `CO[C@@]12OC[C@@H](O)[C@]1(C)CC[C@@H]1C2=C[C@H]2OC(=O)[C@]3(C)[C@H]2[C@]12CCC3(O)OC2`, the IC50 result in assay [1] and in assay [2] was “Not Active” throughout. Also, the pIC50 in assay [3] (Homo sapiens, MDA-MB-435, 72 h, read-out: IC50) was 5.15.

Turning to `C[C@]12C(=O)O[C@@H]3Cc4c(cc(O)c5ccoc45)[C@@]4(CCC1(O)OC4)[C@@H]32`, the IC50 result in assay [1], in assay [2] and in assay [3] was “Not Active” each time.
